Screening data (PubChem BioAssay)
An excerpt weighted towards active compounds, which were near 1.8% of everything screened.
M5 ag: human M5 muscarinic receptor agonists, primary screen, CHO-K1 cells, Fluo-8 calcium fluorescence | Muscarinic acetylcholine receptor M5 (Homo sapiens), P08912 | CHO-K1 hM5 cells; 0% DMSO wells, 100% maximal acetylcholine response | activation, % at 3 µM | 0.19% of 360,000 active | AID 624037, 2012;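 active = activation above the run's mean over test compounds plus 3 SD, cut at about 23% in these data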;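 note: signal is peak over basal fluorescence ratio across the kinetic read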
M5 PAM: human M5 muscarinic receptor positive allosteric modulators, primary screen, CHO-K1 cells, Fluo-8 calcium fluorescence. CHO-K1 hM5, ACh EC20 PAM; 0% = ACh EC20, 100% = ACh EC100. activation, % at 3 µM. 0.3% of 360,000 active;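 active = activation above the run cutoff, the mean activation of all test compounds plus 3 SD, cut at about 18% in these data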
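Assay system: CHO-K1 hM5 cells. Also added: acetylcholine at EC20 concentration, added after compound. Dosing: 3 µM, single dose. Times: compound preincubation 140 s before EC20 acetylcholine addition. Signal: Fluo-8 calcium fluorescence. Measure: % activation relative to EC20 and EC100 ACh responses. Repeats: singlicate, one well per test compound.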
M4 antag: human M4 muscarinic receptor antagonists, primary screen, CHO cells, Fluo-8 calcium fluorescence; Muscarinic acetylcholine receptor M4 (Homo sapiens), P08173; CHO-hM4 cells, ACh EC80; inhibition, % at 3 µM; 0.73% of 360,000 active; AID 624125, 2012;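 active = inhibition above its plate's cutoff, the mean inhibition of sample wells plus 3 SD, cut at about 27% in these data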;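 note: 0% = acetylcholine EC80 with DMSO and 100% = DMSO without agonist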
Target sequence (P08173 whole entry, looked up): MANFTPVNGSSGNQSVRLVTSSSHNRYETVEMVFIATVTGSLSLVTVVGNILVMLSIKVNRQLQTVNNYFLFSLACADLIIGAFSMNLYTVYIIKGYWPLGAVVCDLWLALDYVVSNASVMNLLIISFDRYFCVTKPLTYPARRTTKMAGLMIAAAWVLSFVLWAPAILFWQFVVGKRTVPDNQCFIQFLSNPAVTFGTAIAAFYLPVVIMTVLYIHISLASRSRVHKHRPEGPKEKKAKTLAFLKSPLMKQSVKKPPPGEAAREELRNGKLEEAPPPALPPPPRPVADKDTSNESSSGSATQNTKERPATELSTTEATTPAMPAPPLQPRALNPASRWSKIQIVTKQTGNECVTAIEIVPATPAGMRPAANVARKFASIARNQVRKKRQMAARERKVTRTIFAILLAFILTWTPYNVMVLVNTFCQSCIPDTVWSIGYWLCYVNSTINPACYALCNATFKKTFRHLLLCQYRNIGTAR
M4 ag: human M4 muscarinic receptor agonists, primary screen, CHO-K1 cells, Fluo-8 calcium fluorescence | AID 624127, 2012 | Muscarinic acetylcholine receptor M4 (Homo sapiens), P08173 | CHO-K1 hM4/Gqi5; vehicle 0%, full acetylcholine response 100% | activation, % at 3 µM | 0.14% of 360,000 active;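 active = activation above the run mean over all test wells plus 3 SD, cut at about 32% in these data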;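 note: peak over basal fluorescence ratio per well then scaled between controls; 0% = DMSO wells and 100% = acetylcholine at EC100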
M4 PAM: human M4 muscarinic receptor positive allosteric modulators, primary screen, CHO-K1 cells, Fluo-8 calcium fluorescence | Muscarinic acetylcholine receptor M4 (Homo sapiens), P08173 | 0.4% of 360,000 active | activation, % at 3 µM | CHO-K1 hM4/Gqi5, ACh EC20; 0% = ACh EC20, 100% = maximal ACh | AID 624126, 2012;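 active = activation above its plate's cutoff, the mean activation of sample wells plus 3 SD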
M5 antag: human M5 muscarinic receptor antagonists, primary screen, CHO cells, Fluo-8 calcium fluorescence | Muscarinic acetylcholine receptor M5 (Homo sapiens), P08912 | CHO-hM5 cells, ACh EC80 | inhibition, % at 3 µM | 0.59% of 360,000 active | AID 624040, 2012;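 active = inhibition above a per-plate cutoff, the mean of that plate's test compounds plus 3 SD, cut at about 27% in these data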;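 note: 0% = acetylcholine EC80 with DMSO and 100% = DMSO without agonist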
Active calls of the source: *.

`COc1ccc(C(C(=O)OCCN(C)C)c2ccccc2)cc1` (centres undefined) gave M5 ag -12, M5 PAM -13, M4 antag 6, M4 ag 1, M4 PAM -9 and M5 antag 22.
COc1ccc(C2CC3(CC(C)(C)NC(SC)=N3)Oc3cc(O)cc(C)c32)cc1 (centres undefined) was read as M5 ag 5, M5 PAM -8, M4 antag -7, M4 ag 49*, M4 PAM -8 and M5 antag 1.
CCOc1ccccc1NC(=O)C1CC(=O)n2ncnc2N1 (centres undefined) was read as M5 ag -3, M5 PAM -6, M4 antag 28*, M4 ag 2, M4 PAM 18 and M5 antag 6.
`COC(=O)c1ccc(NC(=S)NCCc2cccc(C)c2)cc1` gave M5 ag 3, M5 PAM -19, M4 antag 24, M4 ag 14, M4 PAM -19 and M5 antag 28*.
For CNc1ncnc2c1ncn2[C@H]1CN(CCOC)C[C@@H](CO)O1 the results were M5 ag 1, M5 PAM -1, M4 antag -3, M4 ag 0, M4 PAM -1 and M5 antag -4.
For C[C@@H]1CN([C@H](C)CO)C(=O)c2cc(NC(=O)Nc3ccc(C(F)(F)F)cc3)ccc2O[C@H]1CN(C)S(=O)(=O)c1cccs1 the results were M5 ag 0, M5 PAM 2, M4 antag -1, M4 ag 1, M4 PAM 0 and M5 antag 6.
`CC1(C)C(=O)OC(c2ccccc2)C2(CCCC2)C1=O` (centres undefined) gave M5 ag -2, M5 PAM 6, M4 antag -5, M4 ag 1, M4 PAM 8 and M5 antag -3.
For O=C(CNC(=O)c1ccco1)NCC(=O)OCc1cccc(Cl)c1 the results were M5 ag 0, M5 PAM 5, M4 antag 5, M4 ag 1, M4 PAM 44* and M5 antag -9.
`CCN1/C(=C\c2ccc3cc(C)ccc3[n+]2CC)Sc2cc(C)c(C)cc21` gave M5 ag 9, M5 PAM -23, M4 antag 20, M4 ag 8, M4 PAM -9 and M5 antag 42*.
Screening O=C(NCc1ccccc1Cl)C(=O)c1cn(CC(=O)N2CCOCC2)c2ccccc12 returned M5 ag 13, M5 PAM 23*, M4 antag -13, M4 ag 8, M4 PAM 2 and M5 antag 20.
`c1ccc(-c2nc3ccccn3c2NCc2ccc3c(c2)OCO3)cc1` gave M5 ag 1, M5 PAM -21, M4 antag -12, M4 ag 12, M4 PAM -11 and M5 antag 11.
`Cc1ccc(S(=O)(=O)n2nnc3ccccc32)c(C)c1C` gave M5 ag -1, M5 PAM 6, M4 antag -2, M4 ag 2, M4 PAM 24* and M5 antag -3.
Screening COc1cc(CSc2nnnn2-c2ccc(C)cc2)cc(OC)c1OC returned M5 ag 2, M5 PAM -19, M4 antag 17, M4 ag 13, M4 PAM -8 and M5 antag 31*.
For CC(C(=O)NC1CCCC1)N1CCN(Cc2ccccc2)CC1 (centres undefined) the results were M5 ag -8, M5 PAM 1, M4 antag 7, M4 ag 0, M4 PAM -7 and M5 antag 7.
`CC(=O)c1ccccc1OC(=O)c1ccco1` gave M5 ag 0, M5 PAM 2, M4 antag -13, M4 ag 1, M4 PAM 23* and M5 antag 1.
CC(=O)c1ccc(OCCCC(=O)NCc2nnc3ccccn23)cc1 was read as M5 ag 3, M5 PAM -6, M4 antag -5, M4 ag 0, M4 PAM 5 and M5 antag 3.
Screening Oc1c(Cl)cc(Cl)cc1CNc1nc2ccccc2[nH]1 returned M5 ag 0, M5 PAM -20, M4 antag 18, M4 ag 10, M4 PAM -11 and M5 antag 37*.
Screening CCCCOc1ccc(Br)cc1/C(C)=N/NC1=NCCN1 returned M5 ag -5, M5 PAM -18, M4 antag 35*, M4 ag 3, M4 PAM -23 and M5 antag 17.
`COc1ccc(CN2CCC3CC2c2cc(-c4cccc(C)c4)ccc23)cc1` (centres undefined) gave M5 ag 3, M5 PAM -4, M4 antag 6, M4 ag 5, M4 PAM -3 and M5 antag 11.
For CCCCS(=O)(=O)/C=C\C1C2C=CC(C2)C1S(=O)(=O)CCCC (centres undefined) the results were M5 ag -2, M5 PAM 1, M4 antag 0, M4 ag 0, M4 PAM 10 and M5 antag -2.
For O=C(CSCc1ccc(C(=O)O)cc1)Nc1ccc2ccccc2c1 the results were M5 ag 3, M5 PAM -5, M4 antag 34*, M4 ag 1, M4 PAM 13 and M5 antag 2.
`O=C(CC(=O)Nc1ccc(Cl)cc1)N/N=C\c1cccc(F)c1` gave M5 ag -2, M5 PAM -4, M4 antag 8, M4 ag 0, M4 PAM -5 and M5 antag 21.
`COc1cccc(NC(=S)N2CCN(c3ccccn3)CC2)c1` gave M5 ag -3, M5 PAM 0, M4 antag -7, M4 ag 0, M4 PAM 6 and M5 antag -1.
Screening O=[N+]([O-])c1ccc(N=Nc2ncc[nH]2)cc1 returned M5 ag 2, M5 PAM 1, M4 antag -11, M4 ag 1, M4 PAM -1 and M5 antag 4.
For CC(=O)Nc1nc2cc3c(cc2s1)OCO3 the results were M5 ag 38*, M5 PAM -18, M4 antag -8, M4 ag 2, M4 PAM 7 and M5 antag -1.
